# HSF1 inhib: HSF1 inhibition; hit rate 0.77% among 300,000; NIH3T3-HGL HSE-luciferase, MG132-induced, luminescence 8 h; hits give low values; AID 2098; activity change, negative = inhibition, % at 7.5 µM (by protocol);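 active = more than half of replicate wells show activity change below -50%, luminescence cut by over half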;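 note: luciferase reports HSF-1 transcriptional activity via heat shock element; 0% = median of DMSO wells and -100% = zero luminescence signal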
# HSF-1 act: increases HSF-1 driven luciferase reporter signal; NIH3T3-HGL HSF-1 luciferase reporter, MG132, 8 h; 100% = twice DMSO control signal; hit rate 1.7% among 300,000; activation, % at 9 µM;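 active = mean replicate activation of at least 50% with a set share of replicates each reaching 50%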;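 note: 0% = median of the neutral control wells and 100% = twice that signal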
# TbHK1 inh: T. brucei hexokinase 1 inhibition. inhibition, % at 10 µM. AID 1430. hit rate 0.11% among 220,000. recombinant TbHK1, G6PDH-coupled NADH A340;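 active = inhibition of 50% or more in the single-dose primary screen; inactive = inhibition below 50%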
# HSP90 refold inh: inhibitors of HSP90 luciferase refolding in rabbit reticulocyte lysate; luciferase refolding luminescence, 3 h; inhibition, % at 5.6 µM; hit rate 0.91% among 290,000;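 active = inhibition above the screen-wide mean plus 3 SD, computed separately per campaign, cut at about 16% in these data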;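 note: 0% = DMSO wells and 100% = 60 µM geldanamycin wells; inhibitors lower the luminescence because luciferase stays unfolded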
# Hsp70 activator: transcriptional activators of Hsp70. HeLa Hsp70 promoter luciferase reporter, luminescence; scaled: vehicle 0, proteasome-inhibitor control 100%. activation, % at 10 µM. hit rate 0.04% among 200,000. AID 1203;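 active = activation above the mean across all tested compounds plus 3 SD, cutoff set per campaign, cut at about 5.5% in these data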;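 note: 100% = MG132 at 30 µM as the positive control and 0% = DMSO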
# HKDC1 inh: blocks human hexokinase HKDC1 activity; Q2TB90; recombinant HKDC1, G6PDH/diaphorase resazurin coupled fluorescence; inhibition, % at 20 µM; hit rate 0.16% among 340,000; AID 493160;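 active = inhibition above about 35% when tested at 20 µM, limit read from the data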;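 note: plate controls were DMSO wells with enzyme for no effect and DMSO wells lacking enzyme for full effect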
# Target sequence (Q2TB90 whole entry, looked up): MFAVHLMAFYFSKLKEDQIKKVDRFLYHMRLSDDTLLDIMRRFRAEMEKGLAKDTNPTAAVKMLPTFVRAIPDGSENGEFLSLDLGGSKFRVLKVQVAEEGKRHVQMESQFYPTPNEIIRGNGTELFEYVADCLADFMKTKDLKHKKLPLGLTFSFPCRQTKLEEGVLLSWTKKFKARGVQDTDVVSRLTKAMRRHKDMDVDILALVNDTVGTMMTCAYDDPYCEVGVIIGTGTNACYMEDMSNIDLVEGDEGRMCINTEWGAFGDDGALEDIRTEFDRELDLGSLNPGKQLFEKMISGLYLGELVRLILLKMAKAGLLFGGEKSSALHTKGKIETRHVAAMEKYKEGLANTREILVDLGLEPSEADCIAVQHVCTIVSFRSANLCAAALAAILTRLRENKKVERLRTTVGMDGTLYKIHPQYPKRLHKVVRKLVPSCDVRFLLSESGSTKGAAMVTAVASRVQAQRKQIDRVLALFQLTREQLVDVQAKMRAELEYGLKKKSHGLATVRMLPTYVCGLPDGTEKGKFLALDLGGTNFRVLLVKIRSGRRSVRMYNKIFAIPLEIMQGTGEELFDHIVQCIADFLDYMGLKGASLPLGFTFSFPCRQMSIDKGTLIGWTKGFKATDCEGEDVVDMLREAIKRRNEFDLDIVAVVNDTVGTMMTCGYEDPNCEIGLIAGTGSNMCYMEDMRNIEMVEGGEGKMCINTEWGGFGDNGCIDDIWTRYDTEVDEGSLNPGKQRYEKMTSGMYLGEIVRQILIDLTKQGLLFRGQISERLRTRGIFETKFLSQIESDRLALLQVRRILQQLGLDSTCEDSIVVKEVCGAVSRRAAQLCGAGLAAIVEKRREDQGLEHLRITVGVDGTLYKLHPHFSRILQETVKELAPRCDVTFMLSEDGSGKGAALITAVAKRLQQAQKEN
#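 System: Recombinant HKDC1 hexokinase | Amount: HKDC1 at 5 µg/mL | Reagent: Glucose with 1 mM ATP | Doses: Single 20 µM dose | Incubation: Reaction time 90 min, room temperature, protected from light | Signal: Coupled resazurin fluorescence, excitation 525 nm, emission 613 nm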
# An asterisk follows results filed as active; . = not tested or not shown. Compounds with a hit are over-represented: about 3.1% of the library has one in this group of screens.
SMILES,HSF1 inhib,HSF-1 act,TbHK1 inh,HSP90 refold inh,Hsp70 activator,HKDC1 inh
CCOC(=O)c1c(NC(C)=O)sc2c(O)c(Br)cc(Br)c12,28,52*,6,-6,0,21
Nc1nc(CSc2nc3ccccc3s2)nc(Nc2ccccc2)n1,31,58*,-5,1,0,.
CN(C)c1ccc(C(=O)n2nnc3ccccc32)cc1,43,56*,-18,6,0,3
C(=C\c1ccccc1)/C=N/Nc1nncc(-c2ccccc2)n1,7,6,-20,-3,0,.
OC1CCN(Cc2cccc(Oc3ccccc3)c2)CC1,-51*,-62,-1,-4,0,-5
CCC(=O)Nc1cccc(NC(=O)c2cc3ccccc3o2)c1,35,44,-7,-4,1,0
CC1Cc2ccccc2N1Cc1cccc([N+](=O)[O-])c1 (configuration not stated),-2,-4,.,1,.,1
O=C(Nc1ccc(Cl)cc1)c1cc2c(cc1O)[nH]c1ccccc12,-1,-8,-21,-4,.,0
CCOC(=S)SCC(=O)Nc1nccs1,84,115*,4,-5,0,3
CC(C)OC(=O)c1ccc(NCc2cc(O)ccc2O)cc1,.,.,.,.,.,26
CCOC(=O)C1CCN(c2c(NCc3ccc(C(=O)Nc4ccc(C)cc4)cc3)c(=O)c2=O)CC1,-69*,-78,-14,3,.,-6
O=C(CCNC(=O)c1ccco1)Nc1ccc(OC(F)(F)F)cc1,-6,5,.,-3,.,-2
CC(=O)Nc1nonc1NC(C)=O,-2,0,46,-2,0,-5
CCN(c1ccccc1)S(=O)(=O)c1cc(NC(=O)Nc2ccccc2C#N)ccc1Cl,17,59*,-6,2,0,-1
CSc1ncccc1C(=O)OCC(=O)c1[nH]c(C)c(C(C)=O)c1C,.,.,.,.,.,-1
N#CC(C#N)=C1NC(N)=C(C#N)C(c2ccccc2)=C1C#N,1,-15,.,-6,.,.
CCCCc1ncc(CN2CCC(n3nccc3NC(=O)c3ccccc3OC)CC2)[nH]1,-6,-7,.,-1,.,-4
CCOCCCNC(=S)Nc1ccc2nc(N3CCOCC3)cc(C)c2c1,76,125*,.,4,.,4
CC(C)CCN(C(=O)c1csnn1)C(C(=O)NC1CCCCC1)c1ccc(F)cc1 (configuration not stated),-8,5,.,-3,.,-1
CSCCC(NC(=O)c1ccco1)C(=O)N1CCN(c2ccccc2O)CC1 (configuration not stated),.,.,.,.,.,4
CCOC(=S)SCC(=O)Nc1nc(C)c(C)s1,164,236*,-6,-1,.,-2
CC1CCC2(CC1)NC(=O)N(CC(=O)Nc1cccc(S(=O)(=O)N3CCCC3)c1)C2=O (configuration not stated),.,.,.,.,.,0
CC(C)c1nnc(NC(=O)CCS(=O)(=O)Cc2ccccc2)s1,2,11,.,2,.,-7
CCc1oc(C(=O)O)cc1CN(CC)CC,-2,20,-5,9,0,4
Cc1nc2ccccc2n1-c1ccccc1,-4,1,0,-3,0,8
SMILES,HSF1 inhib,HSF-1 act,TbHK1 inh,HSP90 refold inh,Hsp70 activator,HKDC1 inh
CCOc1ccc(N(C(=O)c2ccccc2Cl)C2=NC(C)(C)CS2)cc1,18,51*,-5,-2,0,-2
Cc1ccc(S(=O)(=O)N2CCOCC2)cc1C(=O)OC(C)C(=O)c1ccccc1 (configuration not stated),2,1,.,.,.,2
CCCCn1nc(C(=O)NCc2ccccc2CN2CCCC2)c2ccccc2c1=O,.,.,.,.,.,-4
Cc1ccc2nc3sc(C(=O)NCc4ccco4)c(N)c3cc2c1,52,85*,-17,2,0,-5
CN(C(=O)c1ccc(OC2CCN(Cc3ccccn3)CC2)cc1)C1CCCCC1,-52*,-64,.,5,.,-2
O=C(CSc1nnc(SCc2ccc(Cl)cc2)s1)N/N=C/c1ccc(Cl)cc1Cl,26,44,2,5,0,-7
Cc1cc(C)c(S(=O)(=O)/N=C2/C=C(Sc3ncn[nH]3)C(=O)c3ccccc32)cc1C,.,.,38,80*,0,64*
CCC(NS(=O)(=O)c1ccc2c(c1)NC(=O)C(C)C(=O)N2)c1cccs1 (configuration not stated),-2,-8,.,-5,.,3
O=[N+]([O-])c1ccc(-c2cnc(SCc3ccccc3Cl)[nH]2)cc1,24,56*,0,-1,0,0
Cc1nn(CC(=O)Nc2c(F)c(F)cc(F)c2F)c(=O)c2cccn12,12,27,.,-3,.,-2
CCC(C)c1ccccc1O (configuration not stated),.,.,.,.,.,-1
COc1ccc(CNC(=O)CN2C(=O)NC(Cc3ccccc3)(c3ccccc3)C2=O)cc1OC (configuration not stated),.,.,.,.,.,-2
COc1ccc(C2=NN(C(=O)c3ccccc3)C(c3cccc([N+](=O)[O-])c3)C2)cc1 (configuration not stated),5,17,-12,1,.,-1
O=C(Nc1ccccc1)c1nnsc1S(=O)c1ccc(Cl)cc1 (configuration not stated),208,157*,1,0,0,17
CCC(C(=O)NC(C)(C)C)N(Cc1ccc(F)cc1)C(=O)c1snc(C(N)=O)c1N (configuration not stated),-67*,-77,.,0,.,-3
CCCOc1ccc(S(=O)(=O)n2cc(F)c(=O)[nH]c2=O)cc1,-4,4,.,-3,.,-5
CCc1nnc(NC(=O)CSc2nnc3nc(C)cc(C)n23)s1,0,3,.,0,.,3
Cc1cc(/C([O-])=C(/C(=S)Nc2ccccc2)[n+]2ccccc2)c(C)n1-c1ccccc1,-61*,-61,-34,-3,0,1
O=C(/C=C\c1ccccc1OC(=O)c1ccccc1F)c1cc2ccccc2o1,124,166*,-13,-2,0,26
CC(C)=CCC/C(C)=C/CNC(=O)C[C@H]1C[C@H](C(=O)N2CCCCC2)[C@@]2(C)c3[nH]c4cc(CCC(=O)N(C)C)ccc4c3CCN2C1=O,.,.,.,.,.,0
O=C(Nc1ccc(NC(=O)c2cccs2)cc1)c1cccs1,23,43,.,-1,.,-1
CCOC(=O)c1ccc(-c2ccc(/C=N/NC(=O)Cc3nnc(N)s3)o2)cc1,27,71*,-24,8,.,3
C=C1CC2(OC1=O)c1ccccc1CCc1ccccc12,60*,60*,.,.,.,16
